≈ marks a conversion by molar mass, not a printed value.
Columns and labels:
Vero [1] = experiment: Proliferation of Vero cells by propagation on day 4 by measuring optical density (absorbance) at 100 ug/mL; format: functional, Chlorocebus sabaeus
How it was run: (§1)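 Cells were suspended in medium with compound and seeded at low density in 24-well dishes (Vero 5×10^4, HEp-2 1×10^5 cells/well), four wells per condition, and grown 4 days. Cells were stained with 0.01% neutral red in PBS for 2 h at 37 °C, washed, dried, and dissolved in ethanol/0.1 M NaH₂PO₄ (1:1). OD was read at 546 nm, taken as proportional to cell number.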

HEp-2 [2] = experiment: Antiviral activity against HSV-2 (K979) in human epithelial (Hep-2) cells; format: functional
How it was run: (§2)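 CPE inhibition: serial 3-fold compound dilutions in E-MEM, then virus and cell suspension (E-MEM plus 15% fetal calf serum) added together. Cell input set for a confluent monolayer in 1-2 days, virus input for 90-100% CPE in infected controls at 3 days. Plates then fixed and stained, and CPE estimated against infected untreated controls. Uninfected compound-treated cells included.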

Vero [3] = experiment: Proliferation of Vero cells by propagation on day 4 by measuring optical density (absorbance) at 330 ug/mL; format: functional, Chlorocebus sabaeus; how it was run: as §1
HEp-2 [4] = experiment: Proliferation of Hep-2 cells by propagation on day 4 by measuring optical density (absorbance) at 30 ug/mL; format: functional, Homo sapiens; how it was run: as §1
Vero [5] = experiment: Proliferation of Vero cells by propagation on day 4 by measuring optical density (absorbance) at 30 ug/mL; format: functional, Chlorocebus sabaeus; how it was run: as §1
HEp-2 [6] = experiment: Antiviral activity against HSV-1 (Brand) in human epithelial (Hep-2) cells; format: functional; how it was run: as §2
[7] = Antiviral activity against HSV-2 (G) in Primary Rabbit Kidney (PRK) cells; format: functional; conditions: Oryctolagus cuniculus
HEp-2 [8] = experiment: Proliferation of Hep-2 cells by propagation on day 4 by measuring optical density (absorbance) at 100 ug/mL; format: functional, Homo sapiens; how it was run: as §1
Vero [9] = experiment: Antiviral activity against HSV-2 (K979) in Vero cells; format: functional; conditions: Chlorocebus sabaeus; how it was run: as §2
[10] = Antiviral activity against HSV-1 (KOS) in Primary Rabbit Kidney (PRK) cells; format: functional; conditions: Oryctolagus cuniculus
Vero [11] = experiment: Antiviral activity against HSV-1 (Brand) in Vero cells; format: functional; conditions: Chlorocebus sabaeus; how it was run: as §2
HEp-2 [12] = experiment: Proliferation of Hep-2 cells by propagation on day 4 by measuring optical density (absorbance) at 330 ug/mL; format: functional, Homo sapiens; how it was run: as §1
[13] = Antiviral activity against VZV (Ellen) in human lung fibroblast (HLF-1) cells; format: functional

| Compound | Control (Vero [1]) | MIC (HEp-2 [2]) | Control (Vero [3]) | Control (HEp-2 [4]) | Control (Vero [5]) | MIC (HEp-2 [6]) | MIC [7] | Control (HEp-2 [8]) | MIC (Vero [9]) | MIC [10] | MIC (Vero [11]) | Control (HEp-2 [12]) | MIC [13] |
| --- | --- | --- | --- | --- | --- | --- | --- | --- | --- | --- | --- | --- | --- |
| NC1=NC(=O)C2N=CN(COCCO)C2=N1 (stereo not drawn) | 73% | 3 µg/mL (≈ 13.3 µM) | 56% | 89% | 77% | 1 µg/mL (≈ 4.44 µM) | 0.04 µg/mL (≈ 0.178 µM) | 78% | 1 µg/mL (≈ 4.44 µM) | 0.06 µg/mL (≈ 0.266 µM) | 0.003 µg/mL (≈ 0.0133 µM) | 41% | – |
| O=c1[nH]c(=O)n([C@H]2C[C@H](O)[C@@H](CO)O2)cc1I [IDOXURIDINE] | 34% | 0.3 µg/mL (≈ 0.847 µM) | 16% | 61% | 61% | 0.3 µg/mL (≈ 0.847 µM) | 0.91 µg/mL (≈ 2.57 µM) | 20% | 1 µg/mL (≈ 2.82 µM) | 0.2 µg/mL (≈ 0.565 µM) | 0.1 µg/mL (≈ 0.282 µM) | 0% | 10 µg/mL (≈ 28.2 µM) |
| O=c1[nH]c(=O)n([C@H]2C[C@H](O)[C@@H](CO)O2)cc1CCF | 97% | 1 µg/mL (≈ 3.65 µM) | 71% | 97% | 94% | 0.03 µg/mL (≈ 0.109 µM) | 1.5 µg/mL (≈ 5.47 µM) | 86% | 3 µg/mL (≈ 10.9 µM) | 0.58 µg/mL (≈ 2.11 µM) | 0.1 µg/mL (≈ 0.365 µM) | 60% | 3 µg/mL (≈ 10.9 µM) |
| O=c1[nH]c(=O)n([C@H]2C[C@H](O)[C@@H](CO)O2)cc1CCCl | 91% | 3 µg/mL (≈ 10.3 µM) | 82% | 104% | 84% | 0.03 µg/mL (≈ 0.103 µM) | 2.1 µg/mL (≈ 7.22 µM) | 99% | 30 µg/mL (≈ 103 µM) | 0.14 µg/mL (≈ 0.482 µM) | 0.01 µg/mL (≈ 0.0344 µM) | 86% | 0.01 µg/mL (≈ 0.0344 µM) |
| O=c1[nH]c(=O)n([C@H]2C[C@H](O)[C@@H](CO)O2)cc1/C=C/Br [BRIVUDINE] | 71% | 3 µg/mL (≈ 9.01 µM) | 55% | 79% | 74% | 0.01 µg/mL (≈ 0.03 µM) | 2.3 µg/mL (≈ 6.9 µM) | 68% | 30 µg/mL (≈ 90.1 µM) | 0.007 µg/mL (≈ 0.021 µM) | 0.001 µg/mL (≈ 0.003 µM) | 31% | 0.001 µg/mL (≈ 0.003 µM) |
| O=c1[nH]c(=O)n([C@@H]2O[C@H](CO)[C@@H](O)[C@@H]2F)cc1I [FIALURIDINE] | 6% | 0.1 µg/mL (≈ 0.269 µM) | 0% | 49% | 37% | 0.01 µg/mL (≈ 0.0269 µM) | 0.02 µg/mL (≈ 0.0538 µM) | 13% | 0.1 µg/mL (≈ 0.269 µM) | 0.02 µg/mL (≈ 0.0538 µM) | 0.01 µg/mL (≈ 0.0269 µM) | 0% | 0.003 µg/mL (≈ 0.00806 µM) |
| O=c1[nH]c(=O)n(C2O[C@H](CO)[C@@H](O)[C@@H]2O)cc1CCCl (stereo partly drawn) | – | 100 µg/mL (≈ 326 µM) | – | – | – | 30 µg/mL (≈ 97.8 µM) | – | – | 100 µg/mL (≈ 326 µM) | – | 30 µg/mL (≈ 97.8 µM) | – | – |
| Cc1cn([C@@H]2O[C@H](CO)[C@@H](O)[C@@H]2F)c(=O)[nH]c1=O [5-METHYL-2'-FLUOROARAURACIL] | 6% | 0.1 µg/mL (≈ 0.384 µM) | 0% | 36% | 7% | 0.3 µg/mL (≈ 1.15 µM) | 0.02 µg/mL (≈ 0.0769 µM) | 3% | 0.3 µg/mL (≈ 1.15 µM) | 0.04 µg/mL (≈ 0.154 µM) | 0.03 µg/mL (≈ 0.115 µM) | 0% | 0.001 µg/mL (≈ 0.00384 µM) |
| Nc1nc(=O)n([C@@H]2O[C@H](CO)[C@@H](O)[C@H]2F)cc1I | 43% | 0.03 µg/mL (≈ 0.0808 µM) | 24% | 64% | 68% | 0.01 µg/mL (≈ 0.0269 µM) | 0.03 µg/mL (≈ 0.0808 µM) | 32% | 0.1 µg/mL (≈ 0.269 µM) | 0.02 µg/mL (≈ 0.0539 µM) | 0.01 µg/mL (≈ 0.0269 µM) | 13% | 0.01 µg/mL (≈ 0.0269 µM) |
| O=c1[nH]c(=O)n([C@@H]2O[C@H](CO)[C@@H](O)[C@@H]2F)cc1CCCl | 74% | 1 µg/mL (≈ 3.24 µM) | 63% | 116% | 75% | 0.1 µg/mL (≈ 0.324 µM) | 2 µg/mL (≈ 6.48 µM) | 107% | 10 µg/mL (≈ 32.4 µM) | 0.3 µg/mL (≈ 0.972 µM) | 0.3 µg/mL (≈ 0.972 µM) | 68% | 0.1 µg/mL (≈ 0.324 µM) |
| O=c1[nH]c(=O)n([C@@H]2O[C@H](CO)[C@@H](O)[C@@H]2F)cc1CCF | 87% | 0.1 µg/mL (≈ 0.342 µM) | 90% | 113% | 98% | 0.03 µg/mL (≈ 0.103 µM) | 0.2 µg/mL (≈ 0.684 µM) | 105% | 0.3 µg/mL (≈ 1.03 µM) | 0.2 µg/mL (≈ 0.684 µM) | 0.03 µg/mL (≈ 0.103 µM) | 72% | 0.03 µg/mL (≈ 0.103 µM) |

Reference: ChEMBL document CHEMBL1123780, “2'-Fluorinated arabinonucleosides of 5-(2-haloalkyl)uracil: synthesis and antiviral activity” (1987)
